Assay results published in ChEMBL document CHEMBL1148529, “Isatin compounds as noncovalent SARS coronavirus 3C-like protease inhibitors” (J Med Chem, 2006).

How the values were obtained:
[1] = target: Replicase polyprotein 1a (Severe acute respiratory syndrome-related coronavirus) (UniProt P0C6U8); assay: Inhibition of SARS CoV 3C-like protease at 100 uM
Replicase polyprotein 1a = Replicase polyprotein 1a (Severe acute respiratory syndrome-related coronavirus, UniProt P0C6U8); assay: Inhibition of SARS CoV 3C-like protease
Trypsin = Trypsin (Homo sapiens, UniProt P07477+P07478+P35030); assay: Inhibition of trypsin; type: protein assay
Procedure, shortened: (§1)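 HPLC-based activity assay with substrate S0120 at 400 µM. Enzyme levels: papain 4.5 µM, chymotrypsin 0.45 µM, trypsin 0.23 µM. IC50 determined from HPLC measurements.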

[2] = target: T1, Human rhinovirus A protease (Human rhinovirus sp., UniProt Q4U254); assay: Inhibition of human rhinovirus 14 3C protease; design: species or system rhinovirus B14
T1 sequence (Q4U254 whole entry): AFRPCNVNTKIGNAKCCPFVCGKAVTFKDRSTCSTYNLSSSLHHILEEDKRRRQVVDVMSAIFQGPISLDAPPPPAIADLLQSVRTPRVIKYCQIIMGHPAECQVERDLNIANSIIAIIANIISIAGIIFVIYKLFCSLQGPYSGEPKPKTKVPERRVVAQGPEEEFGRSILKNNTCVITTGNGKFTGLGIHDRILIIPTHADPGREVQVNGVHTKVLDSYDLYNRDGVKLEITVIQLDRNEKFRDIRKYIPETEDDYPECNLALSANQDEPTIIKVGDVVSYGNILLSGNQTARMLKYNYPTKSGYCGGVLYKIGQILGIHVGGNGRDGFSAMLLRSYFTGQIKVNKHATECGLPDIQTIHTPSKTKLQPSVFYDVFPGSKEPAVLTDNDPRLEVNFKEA

Chymotrypsinogen B = Chymotrypsinogen B (Homo sapiens, UniProt P17538); assay: Inhibition of chymotrypsin; procedure, shortened: as §1
Sequence of Chymotrypsinogen B (P17538 34-164 limits assumed, other chains not shown): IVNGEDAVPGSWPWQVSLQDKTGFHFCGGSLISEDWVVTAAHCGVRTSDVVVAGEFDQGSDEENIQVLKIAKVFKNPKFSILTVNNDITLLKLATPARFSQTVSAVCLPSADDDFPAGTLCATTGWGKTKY
Sequence of Chymotrypsinogen B (P17538 167-263 limits assumed, other chains not shown): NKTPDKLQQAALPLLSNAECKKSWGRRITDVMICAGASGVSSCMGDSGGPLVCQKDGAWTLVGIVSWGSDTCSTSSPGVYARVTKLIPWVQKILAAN

Papain = target: T2, Papain (Carica papaya, UniProt P00784); assay: Inhibition of papain; procedure, shortened: as §1
T2 sequence (P00784 whole entry): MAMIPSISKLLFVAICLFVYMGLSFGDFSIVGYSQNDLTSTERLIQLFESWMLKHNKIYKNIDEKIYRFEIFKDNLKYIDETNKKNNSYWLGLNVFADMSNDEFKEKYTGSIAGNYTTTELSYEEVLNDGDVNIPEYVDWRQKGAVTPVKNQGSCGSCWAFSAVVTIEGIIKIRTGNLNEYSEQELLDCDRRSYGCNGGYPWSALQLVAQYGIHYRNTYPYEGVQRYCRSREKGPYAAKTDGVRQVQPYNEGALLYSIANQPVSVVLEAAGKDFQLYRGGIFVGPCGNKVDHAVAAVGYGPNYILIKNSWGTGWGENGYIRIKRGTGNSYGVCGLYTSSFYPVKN

SMILES	inhibition [1] [%]	further results
O=C(O)c1ccc2c(c1)C(=O)C(=O)N2Cc1ccc2ccccc2c1	46	–
CCCCN1C(=O)C(=O)c2cc(C(=O)OC)ccc21	< 25	–
O=C1C(=O)N(Cc2ccccc2)c2ccc(I)cc21	–	IC50 (Replicase polyprotein 1a): 50 µM; Ki (Replicase polyprotein 1a): 50 µM
CCCCN1C(=O)C(=O)c2cc(C(=O)O)ccc21	< 25	–
CN1C(=O)C(=O)c2cc(I)ccc21	< 25	–
NC(=O)c1ccc2c(c1)C(=O)C(=O)N2	< 25	–
NC(=O)c1ccc2c(c1)C(=O)C(=O)N2Cc1ccccc1	–	IC50 (Replicase polyprotein 1a): 12.5 µM
COC(=O)c1ccc2c(c1)C(=O)C(=O)N2Cc1ccccc1	< 25	–
CN1C(=O)C(=O)c2cc(C(=O)O)ccc21	< 25	–
CCCN1C(=O)C(=O)c2cc(I)ccc21	25	–
O=C(O)c1ccc2c(c1)C(=O)C(=O)N2Cc1ccccc1	< 25	–
CCCN1C(=O)C(=O)c2cc(C(=O)OC)ccc21	< 25	–
O=C1Nc2ccc(C(=O)O)cc2C1=O	< 25	–
CN1C(=O)C(=O)c2cc(C(N)=O)ccc21	–	IC50 (Replicase polyprotein 1a): 71 µM; Ki (Replicase polyprotein 1a): 71 µM
NC(=O)c1ccc2c(c1)C(=O)C(=O)N2Cc1ccc2ccccc2c1	–	IC50 (Trypsin): 352 µM; IC50 [2]: 0.004 µM; IC50 (Chymotrypsinogen B): 34 µM; IC50 (Papain): 11 µM
O=C1Nc2ccc(I)cc2C1=O	< 25	–
COC(=O)c1ccc2c(c1)C(=O)C(=O)N2Cc1ccc2ccccc2c1	< 25	–
COC(=O)c1ccc2c(c1)C(=O)C(=O)N2C	< 25	–
CCCN1C(=O)C(=O)c2cc(C(=O)O)ccc21	< 25	–
